# Activity calls are given as the source filed them. No cut-off for these calls is given here.
# Key:
# [1] = Antioxidant activity of compound assessed as trolox equivalent antioxidant capacity by ORAC-FL assay; format: functional
# Acetylcholinesterase = biological target: T1, Acetylcholinesterase (Rattus norvegicus, UniProt P37136); experiment: Inhibition of rat cortex homogenate acetylcholinesterase by Ellman's method
# T1 sequence (P37136 whole entry): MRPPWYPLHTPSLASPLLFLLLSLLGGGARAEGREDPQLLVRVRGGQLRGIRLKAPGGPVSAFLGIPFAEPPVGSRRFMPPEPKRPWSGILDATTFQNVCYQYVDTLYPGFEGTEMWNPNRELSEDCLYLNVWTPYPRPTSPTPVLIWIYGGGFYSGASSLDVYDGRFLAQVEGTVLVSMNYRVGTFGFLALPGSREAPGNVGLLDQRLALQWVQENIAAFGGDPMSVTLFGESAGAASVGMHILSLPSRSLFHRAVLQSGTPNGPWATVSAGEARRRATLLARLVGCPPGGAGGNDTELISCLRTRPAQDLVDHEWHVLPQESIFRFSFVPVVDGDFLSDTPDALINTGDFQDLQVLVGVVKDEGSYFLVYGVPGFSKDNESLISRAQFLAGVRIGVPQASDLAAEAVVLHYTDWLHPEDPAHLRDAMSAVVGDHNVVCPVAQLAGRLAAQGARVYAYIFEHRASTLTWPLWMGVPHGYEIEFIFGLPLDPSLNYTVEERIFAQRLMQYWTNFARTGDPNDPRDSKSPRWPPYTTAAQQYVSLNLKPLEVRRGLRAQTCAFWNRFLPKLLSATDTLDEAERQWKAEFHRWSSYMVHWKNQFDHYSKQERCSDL
# PC-12 = experiment: Neuroprotective activity against H2O2-induced cytotoxicity in rat PC12 cells assessed as increase in cell viability by MTT assay; format: functional, cell-based
# Method in brief: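 PC12 cells exposed to 100 μM H2O2, with or without compound. Viability read by MTT reduction relative to control. Trolox 100 μM is the reference.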
# [2] = Metal chelating activity assessed as compound Fe2+ complex formation by UV-Visible spectrophotometry
# Method in brief: (§1)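 UV-vis spectra recorded from 200 to 600 nm on a multimode reader. Metals tested as CuCl2, FeSO4, ZnCl2 and AlCl3.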
# [3] = Acute toxicity in KM mouse assessed as mortality upto 1000 mg/kg,po administered as single dose measured for 14 days; format: organism-based; details: in vivo, 336 h, time 14 day
# [4] = Metal chelating activity assessed as compound-Al3+ complex formation by measuring maximum absorption wavelength shifted from 444 nm to 468 nm by UV-Visible spectrophotometry; method in brief: as §1
# [5] = biological target: T2, Amyloid-beta precursor protein (Homo sapiens, UniProt P05067); experiment: Inhibition of self-induced amyloid beta (1 to 42) (unknown origin) assessed as reduction in fibril formation incubated for 24 hrs by transmission electron microscopy
# Method in brief: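 Aβ1-42 at 25 μM incubated 24 h with or without compound at 25 μM. Samples imaged by transmission electron microscopy.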
# [6] = biological target: T2, Amyloid-beta precursor protein; experiment: Disaggregation of Cu2+ induced amyloid beta (1 to 42 residues) (unknown origin) aggregation at 25 uM by thioflavin-T fluorescence method relative to control
# T2 sequence (P05067 whole entry): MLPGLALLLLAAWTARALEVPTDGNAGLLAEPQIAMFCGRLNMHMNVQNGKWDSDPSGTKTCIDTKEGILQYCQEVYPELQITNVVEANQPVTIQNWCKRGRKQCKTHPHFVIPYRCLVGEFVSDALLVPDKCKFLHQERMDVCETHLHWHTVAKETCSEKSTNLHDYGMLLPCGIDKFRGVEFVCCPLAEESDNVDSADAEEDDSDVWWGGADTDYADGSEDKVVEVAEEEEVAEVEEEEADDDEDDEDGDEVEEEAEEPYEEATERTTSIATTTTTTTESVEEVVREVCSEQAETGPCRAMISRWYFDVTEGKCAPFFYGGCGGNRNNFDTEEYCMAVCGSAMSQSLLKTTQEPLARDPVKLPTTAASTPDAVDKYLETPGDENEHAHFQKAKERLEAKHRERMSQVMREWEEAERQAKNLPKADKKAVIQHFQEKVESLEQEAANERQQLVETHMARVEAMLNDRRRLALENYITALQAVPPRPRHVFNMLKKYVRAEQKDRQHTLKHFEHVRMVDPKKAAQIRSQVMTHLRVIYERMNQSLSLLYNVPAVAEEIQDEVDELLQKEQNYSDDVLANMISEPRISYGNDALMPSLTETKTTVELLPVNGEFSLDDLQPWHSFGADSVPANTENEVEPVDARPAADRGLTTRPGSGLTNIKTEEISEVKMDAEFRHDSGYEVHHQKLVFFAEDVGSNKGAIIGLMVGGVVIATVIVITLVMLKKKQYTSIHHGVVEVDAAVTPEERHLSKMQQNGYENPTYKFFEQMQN
smiles,measurement,setting,value
CCN(CCCCOc1ccc(C(=O)/C=C/c2ccc(N(C)C)cc2)c(O)c1)Cc1ccccc1N(C)C,Activity,[1],2.1
same,IC50,Acetylcholinesterase,130 nM
same,Activity,PC-12,Dose-Dependent Effect
same,Activity,[2],inactive
same,Activity,[3],Non-Toxic
same,Activity,[4],Active
same,Activity,[5],inactive
same,Activity,[6],88.1%

# Reference: ChEMBL document CHEMBL4813970, “Design, synthesis and evaluation of novel dimethylamino chalcone-O-alkylamines derivatives as potential multifunctional agents against Alzheimer's disease” (Eur J Med Chem, 2021)
